Screening results as filed in PubChem BioAssay.
The list is not random: actives were taken first. Their share in the collection is about 1.9%.
NR1D1 modulator: modulators of human Rev-erb alpha DNA binding; Rev-erbα–FITC-DNA binding, fluorescence polarization, 90 min; activity, % at 10 µM; 370,000 compounds, 0.79% hits; AID 1259318;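 active means activity above about 14%, limit read from the data; passing the limit was not always enough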;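 further: 0% = DMSO wells with 35 nM protein and 100% = DMSO wells with 750 nM protein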
Target sequence (P20393 whole entry, looked up): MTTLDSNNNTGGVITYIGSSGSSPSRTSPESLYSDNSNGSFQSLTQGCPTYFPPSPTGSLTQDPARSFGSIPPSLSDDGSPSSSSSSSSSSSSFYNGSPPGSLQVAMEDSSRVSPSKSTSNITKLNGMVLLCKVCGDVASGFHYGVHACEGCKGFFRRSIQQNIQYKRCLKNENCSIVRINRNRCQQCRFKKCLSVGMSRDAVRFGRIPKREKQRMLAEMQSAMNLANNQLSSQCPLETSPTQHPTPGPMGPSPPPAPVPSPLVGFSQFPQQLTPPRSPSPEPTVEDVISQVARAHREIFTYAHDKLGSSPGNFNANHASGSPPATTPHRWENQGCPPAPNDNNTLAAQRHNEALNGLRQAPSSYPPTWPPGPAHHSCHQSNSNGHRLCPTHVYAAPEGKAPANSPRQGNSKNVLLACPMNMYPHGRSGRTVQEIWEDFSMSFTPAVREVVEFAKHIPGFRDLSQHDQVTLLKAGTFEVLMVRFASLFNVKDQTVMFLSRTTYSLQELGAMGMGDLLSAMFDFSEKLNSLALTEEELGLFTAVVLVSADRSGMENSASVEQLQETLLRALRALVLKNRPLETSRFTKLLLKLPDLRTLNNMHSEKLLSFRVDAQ
NR2E3 ag-1: NR2E3 (human) agonism. 320,000 compounds, 0.12% hits. AID 2300. GST-NR2E3/biotin-RetCOR TR-FRET, 1536-well. Q9Y5X4. inhibition of corepressor binding, % at 4.78 µM;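 active means percent inhibition above the cutoff of mean plus 3 SD of all tested compounds, set per screening campaign, cut at about 20% in these data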;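 further: 0% = DMSO wells and 100% = biotin wells as full block of FRET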
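Test system – NR2E3–RetCOR corepressor complex · Quantity – NR2E3 fusion 1.35 nM · Buffer or medium – Tris pH 7.5 · Incubation – Compound–protein incubation for 5 h at 4 °C · Technique – TR-FRET, Eu(K)-anti-GST donor, streptavidin-D2 acceptor, ex 340, em 617/671 nm · Evaluation – percent inhibition of 671/617 nm emission ratio versus biotin and DMSO controls · Plate – 1536-well format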
MT1-MMP act inh: blocks activation of human MT1-MMP | HT1080 RFP-PRO-GFP cells, GFP/RFP ratio fluorescence, overnight; percent of plate control window, DMSO zero | GFP/RFP ratio change, % at 20 µM | 360,000 compounds, 0.061% hits;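 active means GFP/RFP ratio change of at least 30% with cell ATP level not reduced by more than half and red fluorescence within 50% of control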
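Test system: HT1080 cells expressing an RFP-PRO-GFP fluorescent reporter construct / Compound dosing: single-point 20 µM compound, 1% DMSO / Schedule: cells overnight before dosing, compound overnight, 37 °C, 5% CO2 / Evaluation: GFP/RFP fluorescence ratio / Control set: DMSO and RFP-L50D-GFP cell wells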
PG9 binder: binds the HIV-1 gp120 antibody PG9 | TR-FRET gp120-PG9 antibody binding | inhibition, % at 6.7 µM | 360,000 compounds, 0.43% hits | AID 624416; in the data active means inhibition above about 8.5%
SKN-1 block: inhibitors of C. elegans SKN-1; 360,000 compounds, 0.49% hits; C. elegans VP596 Pgst-4::GFP/RFP ratio, acrylamide-induced, 24 h; AID 624304; inhibition, % at 21.8 µM;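 active means interference check ratio from 0.5 to 1.5 plus GFP to RFP signal ratio inhibition reaching or exceeding a fixed threshold, cut at about 30% in these data, passing the limit was not always enough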
NR2E3 ag-2: human photoreceptor-specific nuclear receptor agonism | AID 602229 | CHO-S Gal4-NCOR/VP16-NR2E3 two-hybrid, luciferase | 360,000 compounds, 0.35% hits | inhibition of corepressor binding, % at 3.98 µM | Q9Y5X4;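 active means inhibition above the mean of all tested compounds plus 3 SD, cut at about 70% in these data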;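 further: 0% = DMSO with NR2E3 transfected cells and 100% = cells lacking NR2E3 construct; higher means lower luciferase signal from less NR2E3 corepressor binding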
An asterisk follows results filed as active; . = no result shown.

SMILES	NR1D1 modulator	NR2E3 ag-1	MT1-MMP act inh	PG9 binder	SKN-1 block	NR2E3 ag-2
Nc1ccc(-c2nc3cc(N)ccc3s2)cc1	0	-3	3	2	-5	-125
CC(C)C(CCNCc1ccccn1)c1ccc(Cl)cc1 (stereo not given)	5	-4	2	-2	38*	-16
C[C@]12C=CC(=O)C=C1CCC1C2[C@@H](O)C[C@@]2(C)C1CC[C@]2(O)C(=O)COP(=O)(O)O (stereo not given in full)	4	.	.	.	.	.
CCc1ccc(C=NN2CCN(Cc3ccc(C)cc3C)CC2)cc1	-3	.	.	.	.	.
C(=N/n1c2ccccc2c2ccccc21)/c1ccco1	-1	1	21	-1	51*	-12
CCCOc1ccc(-c2nnc(-c3ccco3)o2)cc1	4	0	4	-3	79*	-148
COC(=O)C1C2CC3c4[nH]c5cc(OC)ccc5c4CCN3CC2CC(OC(=O)CC(C)=O)C1OC (stereo not given)	6	.	-56	-2	47*	-5
Cc1sc2ncnc(N3CCC(C(=O)Nc4nc(-c5cccs5)cs4)CC3)c2c1C	6	3	-4	0	-12	-5
CCCS(=O)(=O)N1CCC(C(=O)NCc2cccnc2)CC1	-1	3	6	0	52*	-15
CC(c1cc(F)ccc1O)c1c[nH]c2ccccc12 (stereo not given)	4	.	.	.	.	.
COc1ccc(C)cc1NC(=O)C1CCCN(S(=O)(=O)c2ccc3[nH]c(=O)ccc3c2)C1 (stereo not given)	-2	2	-1	-1	14	7
Nc1ccc(C#Cc2ccccc2)cc1	-4	-1	-7	1	3	-67
CCc1cc2c(=O)nc3n(c2s1)Cc1ccccc1/C3=C(/O)c1ccccc1Cl	3	4	-15	-1	22	48
CN(c1ccccc1)c1nc2ccsc2c(=O)s1	11	3	-2	2	43*	-96
OCCN1CCN(c2nc(-c3ccccc3)c3cc(Br)ccc3n2)CC1	-2	3	1	8.7*	-3	-19
O=C(CSc1nnc(COc2cccc3ccccc23)o1)N1c2ccccc2CCc2ccccc21	10	1	-9	1	45*	-5
O=C(NCCc1ccccc1Cl)[C@@H]1CCCN1C(=O)[C@@H](NS(=O)(=O)c1ccc(F)cc1F)c1ccccc1	1	.	.	-2	.	.
CCOc1ccc(NC(=O)CCN2CCN(C)CC2)cc1	-6	2	-2	0	37*	5
COc1ccc(S(=O)(=O)N2CCCCCC2)c2ccccc12	4	.	.	.	.	.
CN(C)CC(O)c1ccc(C=Cc2ccc(Cl)cc2)cc1 (stereo not given)	-5	.	3	-2	53*	-33
NC(=O)c1ccc(O)c2ncccc12	0	.	.	.	.	.
COc1ccc(S(=O)(=O)Nc2ccc3c(c2)OCO3)cc1OC	3	-1	0	-1	7	-7
CCc1ccc(CN(C)C(=O)c2cc(COc3cncc(Cl)c3)on2)cc1	-5	.	0	-1	4	-22
Cc1nonc1OC(C)CNc1ccc([N+](=O)[O-])cc1 (stereo not given)	-5	-2	7	1	36*	10
O=C(N[C@H](Cc1ccccc1)C(=O)NCC1CCCO1)[C@H]1O[C@@H](n2ccc(=O)[nH]c2=O)[C@H](O)[C@@H]1O (stereo not given in full)	-3	.	.	0	.	.
SMILES	NR1D1 modulator	NR2E3 ag-1	MT1-MMP act inh	PG9 binder	SKN-1 block	NR2E3 ag-2
c1ccc(Cn2nnc3c(NCCN4CCOCC4)ncnc32)cc1	-4	-1	2	-1	44*	1
Cc1ccc(COn2c(-c3ccc(Cl)cc3)nc3ccc([N+](=O)[O-])cc32)cc1	-5	-1	-4	1	31	-96
Clc1ccc(OCCCCSc2ncccn2)cc1	6	0	2	2	91*	-8
Cc1c(Cl)cccc1NC(=O)CC1NCCNC1=O (stereo not given)	-1	3	-3	1	38*	-6
Cc1ccc2cc3cc(C(=O)N4CC(C)CC(C)C4)oc3nc2c1 (stereo not given)	-4	-2	3	-1	39*	-96
C[C@H](CCC(=O)O)[C@H]1CCC2C3C(CC[C@@]21C)[C@@]1(C)CC[C@@H](O)C[C@H]1C[C@@H]3O (stereo not given in full)	-3	.	.	.	.	.
N#Cc1nc(N2CCOCC2)nc(N2CCOCC2)n1	-6	2	2	-2	36*	-1
CCn1c(SCC(=O)NN=Cc2ccc(C(=O)O)cc2)nc2ccccc21	1	.	.	.	.	.
O=c1c2ccccc2oc2cc(-c3ccc4cc[nH]c4c3)ccc12	-5	.	3	1	19	-79
O=C(CSc1nc(-c2ccccc2)nc2ccccc12)Nc1nccs1	8	-21	0	29*	9	-10
O=C(CN1CCN(S(=O)(=O)N2CCCCC2)CC1)Nc1ccc(Cl)c(Cl)c1	3	5	1	0	-10	-8
CS(=O)(=O)N(CC(=O)Nc1ccccc1Sc1ccccc1)c1ccc(F)cc1	2	-2	-4	14*	-5	-2
O=C(COC(=O)c1ccc(Br)o1)Nc1ccc(S(=O)(=O)N2CCCC2)cc1	-6	-5	0	-1	40*	10
CCOc1ccc(C2CC=C(C(C)=O)CN2S(=O)(=O)c2ccc(C)cc2)cc1 (stereo not given)	-2	.	2	0	4	-6
CCCCCCCCN1C(=O)[C@@H](CC(=O)NCCc2ccccc2OC)C[C@@]2(C(=O)OC)C1=C[C@H](C(C)(C)C)O[C@@H]2C	-3	.	.	-1	.	.
O=S(=O)(O)c1ccccc1O	-3	.	.	.	.	.
Cc1cc(C(=O)CSc2nnc(-c3ccccc3)n2-c2ccccc2)c(C)n1-c1ncn[nH]1	0	-1	1	3	1	13
COc1ccc(-c2cc(-c3ccccc3)n[nH]2)c(O)c1	-4	2	6	-2	35*	-195
COCCNC(=O)C1Nc2ccc(C(F)(F)F)cc2C2C=CCC12 (stereo not given)	1	3	3	0	10	-3
FC(F)(F)c1ccc(-c2csc(-c3ccno3)n2)cc1	3	-3	-1	-3	44*	-40
O=C(Nc1nc(SCc2ccc(F)cc2)ns1)c1ccco1	-7	2	-3	-1	54*	-126
CCOc1ccc(-c2nnn(CC(=O)Nc3cc(OC)ccc3OC)n2)cc1OCC	0	6	2	-2	7	-3
C(=C\c1ccccc1)/CN1CCN(c2ncnc3c2oc2ccccc23)CC1	3	1	6	2	-13	98*
CC(CCc1ccco1)NC(=O)CSc1cc(=O)n(C)c2ccccc12 (stereo not given)	-4	1	-1	1	37*	-21
O=C(NCc1cccs1)c1csc([C@@H]2O[C@H](CO)[C@H](O)[C@H](O)[C@H]2O)n1	-2	.	0	1	43*	-38
N#Cc1c(N)oc(-c2ccc3c(c2)OCO3)c1-c1ccc2c(c1)OCO2	6	3	-14	-2	43*	-9
Nc1c(N2CCCC2)cc(Cl)c2nonc12	.	1	-16	.	24	-5
